For experiment [1], the target named is Solute carrier family 12 member 5 (Homo sapiens) (UniProt Q9H2X9). Kind of experiment: retest of KCC2 transport modulators without sodium – cell-based, HEK293 KCC2, thallium flux, secondary assay, confirmation (AID 1713;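 active = thallium flux slope above the same plate's solvent-only control mean plus 3 SD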). The following applies: FluoZin2 fluorescence, at 10 µM, hits give high values. The method in brief: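 Test system: KCC2-expressing HEK cells. Medium: Sodium-free N-methylglucamine chloride buffer. Schedule: dye loading 48 min. Technique: kinetic thallium-flux fluorescence imaging.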
Chain of Solute carrier family 12 member 5 (Homo sapiens) (Q9H2X9 whole entry, looked up): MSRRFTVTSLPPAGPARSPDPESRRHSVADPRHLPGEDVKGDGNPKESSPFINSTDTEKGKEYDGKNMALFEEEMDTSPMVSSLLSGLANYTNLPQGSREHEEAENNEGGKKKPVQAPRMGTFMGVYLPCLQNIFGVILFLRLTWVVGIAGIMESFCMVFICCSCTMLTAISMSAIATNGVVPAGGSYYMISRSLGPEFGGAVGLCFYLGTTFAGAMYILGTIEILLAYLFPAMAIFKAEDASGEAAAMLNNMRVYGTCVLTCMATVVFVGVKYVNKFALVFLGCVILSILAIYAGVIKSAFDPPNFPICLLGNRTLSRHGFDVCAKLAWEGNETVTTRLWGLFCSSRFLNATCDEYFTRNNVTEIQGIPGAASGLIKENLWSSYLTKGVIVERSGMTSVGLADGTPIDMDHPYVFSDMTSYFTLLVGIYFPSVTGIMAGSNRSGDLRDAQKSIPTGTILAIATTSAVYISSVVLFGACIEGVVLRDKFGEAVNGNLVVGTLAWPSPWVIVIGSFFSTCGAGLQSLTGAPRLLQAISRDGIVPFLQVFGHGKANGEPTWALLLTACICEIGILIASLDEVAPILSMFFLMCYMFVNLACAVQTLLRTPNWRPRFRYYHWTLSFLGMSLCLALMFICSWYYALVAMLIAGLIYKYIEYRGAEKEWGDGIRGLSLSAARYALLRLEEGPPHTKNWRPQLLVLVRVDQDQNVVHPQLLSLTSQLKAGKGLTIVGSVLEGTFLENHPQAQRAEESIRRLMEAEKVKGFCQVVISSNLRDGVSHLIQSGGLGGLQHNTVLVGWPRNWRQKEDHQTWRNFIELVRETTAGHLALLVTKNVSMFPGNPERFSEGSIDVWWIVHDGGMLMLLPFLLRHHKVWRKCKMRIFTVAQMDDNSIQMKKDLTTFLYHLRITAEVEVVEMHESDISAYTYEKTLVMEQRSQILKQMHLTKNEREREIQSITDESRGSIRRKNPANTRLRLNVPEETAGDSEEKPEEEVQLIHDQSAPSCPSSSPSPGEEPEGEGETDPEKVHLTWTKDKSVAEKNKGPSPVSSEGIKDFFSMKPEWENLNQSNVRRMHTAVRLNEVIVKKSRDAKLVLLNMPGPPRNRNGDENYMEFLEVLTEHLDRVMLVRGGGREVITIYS

Another experiment can be described thus: PubChem AID 1714.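 Also: raw slope of fluorescence over initial fluorescence between 10 and 20 s after thallium.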 The following applies: HEK293-KCC2 + bumetanide/ouabain, thallium flux FluoZin2; at 10 µM; hits give high values. The method in brief: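 Test system – KCC2-expressing HEK cells · Medium – HBSS-HEPES with ouabain and bumetanide · Reagent – thallium stimulus · Dosing – 10 µM single dose · Times – 48 min dye loading · Technique – kinetic FluoZin2 fluorescence, ex 480/em 540 nm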

The target of experiment [2] is Solute carrier family 12 member 5 (Homo sapiens) (UniProt Q9H2X9). Briefly: retest of KCC2 transport modulation, ouabain-free – cell-based, HEK293 KCC2, thallium flux, FluoZin2, secondary assay 2, confirmation (AID 1715;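 active = thallium flux slope more than 3 SD above or below the plate's solvent-only control mean, mostly below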;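 also: raw slope with 0.1% DMSO as baseline and bumetanide as block control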). The following applies: HEK293-KCC2, thallium flux FluoZin2 fluorescence; at 10 µM; actives lie on both sides; F/F0 rise rate, 10–20 s post-thallium.

The nature of experiment [3]: compound effects on native HEK Tl+ uptake – HEK cells, counterscreen 1, counter-screen for KCC2 modulator project, confirmation (AID 1716;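 active = thallium flux rate significantly above the same plate's solvent-only control wells, beyond their mean plus 3 SD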). To be noted: HEK293 parental cells, thallium flux FluoZin2, ouabain; at 10 µM; baseline-ratio fluorescence slope, 10–20 s after thallium.
Experiment [4] deals with Solute carrier family 12 member 5 (Homo sapiens) (UniProt Q9H2X9). Briefly: modulation of KCC2 thallium flux in HEK cells – cell-based, ouabain, retest, confirmation (AID 1717;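 active = thallium flux slope beyond 3 SD from same-plate DMSO control mean in most replicates, usually higher, sometimes lower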;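 also: slope of initial-normalized fluorescence between seconds 10 and 20 after thallium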). The following applies: HEK293-KCC2, thallium flux FluoZin2 fluorescence, at 10 µM, bidirectional: low = inhibitor, high = activator.
The nature of experiment [5]: native HEK Tl+ uptake effects, second counter-screen – HEK cells, counterscreen 2, counter-screen for KCC2 modulator project, confirmation (AID 1718;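 active = thallium flux slope above the same plate's solvent-control mean plus 3 SD in both duplicate wells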;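 also: run without ouabain in cells lacking the KCC2 cotransporter; slope of fluorescence scaled to its starting value between 10 and 20 s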). The following applies: HEK293 parental, thallium flux FluoZin-2 fluorescence slope; at 10 µM. The method in brief: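 Read-out: thallium influx rate; assay system: parental HEK cells; replication: slope calculated separately for each replicate well; signal: FluoZin2-AM fluorescence (0.5 µM), ex 480 nm, em 540 nm, kinetic 1 Hz; benchmarks: bumetanide 2 mM; schedule: overnight cell culture at 37 °C, 48 min dye loading, compound before thallium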

Each structure is given as a SMILES string. Some of the results follow. Records with an inconclusive call do not appear. Values without a mark were called inactive. Active and inactive are the calls of the source.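 The calls were made as follows, unless noted: active = thallium entry rate above the same plate's blocked-transporter control wells by more than 3 SD; inconclusive = the two repeat wells disagree; inactive = the rest.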

On to `Cc1ccc(C2CC(=O)NC(SCC(=O)OCc3ccccc3)=C2C#N)o1` (configuration not stated), for which the normalised thallium flux (F/F0 slope) in experiment [1] is 0.0147. In addition, the normalized thallium flux in the experiment “PubChem AID 1714” was 0.00407; in experiment [2], 0.0273. The thallium flux rate (normalised fluorescence) in experiment [3] is 0.00691. Moreover, the raw Tl+ flux slope (below DMSO = inhibition, above = activation) in experiment [4] was 0.0133 (active). For the same molecule, the thallium flux slope in experiment [5] was 0.00974.
Take `CCC(=O)NC(=Nc1nc2ccccc2s1)NC(=O)CC`: in experiment [1], the normalised thallium flux (F/F0 slope) was 0.00696. In addition, the results for the normalized thallium flux (in “PubChem AID 1714”; in experiment [2]) were 0.0683 (active) and 0.0951 (active), respectively. For the same molecule, in experiment [3], the thallium flux rate (normalised fluorescence) is 0.0894 (active). Moreover, the raw Tl+ flux slope (below DMSO = inhibition, above = activation) in experiment [4] was 0.0811 (active). In addition, in experiment [5], the thallium flux slope was 0.0859 (active).
As to `Cc1nnc(SC(C(=O)Nc2cc(Cl)cc(Cl)c2)c2ccccc2)[nH]c1=O` (configuration not stated), the normalised thallium flux (F/F0 slope) in experiment [1] was 0.00885. Also, the normalized thallium flux is 0.00559 in “PubChem AID 1714” and 0.0302 in experiment [2]. Also, the thallium flux rate (normalised fluorescence) in experiment [3] was 0.00486 (active). Moreover, in experiment [4], the raw Tl+ flux slope (below DMSO = inhibition, above = activation) is 0.0159 (active).
For `COc1ccc(C(=O)NC(=S)NNC(=O)c2c(-c3ccccc3)noc2C)cc1`, the normalised thallium flux (F/F0 slope) in experiment [1] is 0.00558. In addition, the normalized thallium flux is 0.0445 (active) in the experiment “PubChem AID 1714” and 0.0501 (active) in experiment [2]. Moreover, the thallium flux rate (normalised fluorescence) in experiment [3] is 0.0354 (active). Moreover, the raw Tl+ flux slope (below DMSO = inhibition, above = activation) in experiment [4] is 0.0401 (active). Besides, the thallium flux slope in experiment [5] was 0.0396 (active).
Consider `CCCOC(=O)CC1C(=O)NCCN1Cc1ccc(F)cc1` (configuration not stated), for which the normalised thallium flux (F/F0 slope) in experiment [1] was 0.00813. The normalized thallium flux in the experiment “PubChem AID 1714” was 0.00582; in experiment [2], 0.0278. For the same molecule, in experiment [3], the thallium flux rate (normalised fluorescence) was 0.0066. For the same molecule, the raw Tl+ flux slope (below DMSO = inhibition, above = activation) in experiment [4] was 0.019. Besides, the thallium flux slope in experiment [5] was 0.00872.
Regarding `Cc1ccc(OCc2n[nH]c(=S)n2-c2ccc(C)cc2)cc1`, the normalised thallium flux (F/F0 slope) in experiment [1] is 0.0109. The normalized thallium flux is 0.094 (active) in the experiment “PubChem AID 1714” and 0.0355 in experiment [2]. Moreover, the thallium flux rate (normalised fluorescence) in experiment [3] is 0.0134 (active).
Turning to `COCCNc1nc(-n2nc(C)cc2C)nc2sc3c(c12)CCCC3`, the normalised thallium flux (F/F0 slope) in experiment [1] was 0.00873. For the same molecule, the results for the normalized thallium flux (in the experiment “PubChem AID 1714”; in experiment [2]) were 0.00523 and 0.0328, respectively. In addition, the thallium flux rate (normalised fluorescence) in experiment [3] is 0.00524 (active). Further, the raw Tl+ flux slope (below DMSO = inhibition, above = activation) in experiment [4] was 0.0165 (active). The thallium flux slope in experiment [5] is 0.00908.
On to `O=C1/C(=C\c2ccsc2)NC(=S)N1c1ccccc1`, for which the normalised thallium flux (F/F0 slope) in experiment [1] was 0.024 (active). The normalized thallium flux in “PubChem AID 1714” was 0.0414 (active); in experiment [2], 0.039 (active). Further, in experiment [3], the thallium flux rate (normalised fluorescence) is 0.0238 (active). Further, the raw Tl+ flux slope (below DMSO = inhibition, above = activation) in experiment [4] is 0.0341 (active). The thallium flux slope in experiment [5] was 0.024 (active).
Consider `N=c1oc2ccccc2cc1C(=O)N/N=C/c1ccccc1`, for which the normalised thallium flux (F/F0 slope) in experiment [1] was 0.00592 (active). Moreover, the results for the normalized thallium flux (in the experiment “PubChem AID 1714”; in experiment [2]) were 0.00648 and 0.0291, respectively. Moreover, the thallium flux rate (normalised fluorescence) in experiment [3] is 0.00736. In addition, in experiment [4], the raw Tl+ flux slope (below DMSO = inhibition, above = activation) was 0.0198 (active).
For `COc1ccc(NC(=O)COC(=O)c2ccc(NS(=O)(=O)/C=C/c3ccccc3)cc2)cc1`, in that order: 0.00992, 0.00679, 0.0304, 0.00722 and 0.0244.
As for `Cc1ccc(N2C(=O)C(Cc3ccccc3)NC2=S)cc1` (configuration not stated), the normalised thallium flux (F/F0 slope) in experiment [1] was 0.00991. The normalized thallium flux in the experiment “PubChem AID 1714” was 0.0247 (active); in experiment [2] it was 0.032. In addition, in experiment [3], the thallium flux rate (normalised fluorescence) is 0.0128 (active). In experiment [4], the raw Tl+ flux slope (below DMSO = inhibition, above = activation) is 0.0236.
For `C=CCNC(=S)N/N=C/c1ccc(C)s1` the same measures were 0.0134 (active), 0.0311 (active), 0.0287, 0.0119 (active) and 0.0521 (active).
Consider `COc1ccc([N+](=O)[O-])cc1NC(=O)COC(=O)/C=C/c1ccco1`, for which the normalised thallium flux (F/F0 slope) in experiment [1] was 0.00867. Also, the figures for the normalized thallium flux (in the experiment “PubChem AID 1714”; in experiment [2]) were 0.00651 and 0.0316, respectively. Further, the thallium flux rate (normalised fluorescence) in experiment [3] is 0.0079. Further, the raw Tl+ flux slope (below DMSO = inhibition, above = activation) in experiment [4] was 0.0204. The thallium flux slope in experiment [5] was 0.011.
For `O=S(=O)(c1ccc(F)cc1)N1CCN(C(=S)NCc2ccco2)CC1`, the normalised thallium flux (F/F0 slope) in experiment [1] is 0.0076. Moreover, the figures for the normalized thallium flux (in “PubChem AID 1714”; in experiment [2]) were 0.0054 and 0.0354, respectively. Also, the thallium flux rate (normalised fluorescence) in experiment [3] is 0.00396. Also, the raw Tl+ flux slope (below DMSO = inhibition, above = activation) in experiment [4] was 0.0185. Also, the thallium flux slope in experiment [5] was 0.0111.
Consider `CC(C)C1Nc2c(C(=O)O)cccc2C(Nc2ccccc2C(=O)O)C1(C)C` (configuration not stated), for which the normalised thallium flux (F/F0 slope) in experiment [1] was 0.00578. In addition, the normalized thallium flux in “PubChem AID 1714” was 0.00489; in experiment [2] it was 0.0236 (active). Further, the thallium flux rate (normalised fluorescence) in experiment [3] is 0.00619 (active). For the same molecule, the raw Tl+ flux slope (below DMSO = inhibition, above = activation) in experiment [4] was 0.0131 (active).
For the molecule `COc1ccc(CN2CCCCC2C)cc1OC` (configuration not stated), the normalised thallium flux (F/F0 slope) in experiment [1] was 0.00901. The normalized thallium flux in “PubChem AID 1714” was 0.00633; in experiment [2], 0.0321. For the same molecule, the thallium flux rate (normalised fluorescence) in experiment [3] is 0.00759. The raw Tl+ flux slope (below DMSO = inhibition, above = activation) in experiment [4] was 0.0191. The thallium flux slope in experiment [5] was 0.011.
For the molecule `COc1ccc(-n2c(=S)[nH]c3sc4c(c3c2=O)CCc2ccccc2-4)cc1`, the normalised thallium flux (F/F0 slope) in experiment [1] is 0.0163 (active). In addition, the normalized thallium flux was 0.0262 (active) in the experiment “PubChem AID 1714” and 0.0334 in experiment [2]. Besides, the thallium flux rate (normalised fluorescence) in experiment [3] is 0.0162 (active). In experiment [4], the raw Tl+ flux slope (below DMSO = inhibition, above = activation) was 0.0311 (active).
Consider `CCc1ccc2nc3sc(C(=O)Nc4nnc(CC)s4)c(N)c3cc2c1`, for which the normalised thallium flux (F/F0 slope) in experiment [1] was 0.00632. The values for the normalized thallium flux (in “PubChem AID 1714”; in experiment [2]) were 0.000813 (active) and 0.0241 (active), respectively. Also, the thallium flux rate (normalised fluorescence) in experiment [3] was 0.00534 (active). Also, the raw Tl+ flux slope (below DMSO = inhibition, above = activation) in experiment [4] is 0.0132 (active).
For `CS(=O)(=O)c1sc(C(=O)NC(=S)Nc2ccc(OC(F)(F)F)cc2)c2c1C=CCC2` the same measures were 0.00979, 0.0362 (active), 0.0324, 0.0134 (active) and 0.0498 (active).
Consider `Cc1ccccc1-c1n[nH]c(=S)n1/N=C/c1ccc(-c2ccccc2Br)o1`, for which the normalised thallium flux (F/F0 slope) in experiment [1] is 0.0093. The normalized thallium flux was 0.016 (active) in “PubChem AID 1714” and 0.0304 in experiment [2]. For the same molecule, the thallium flux rate (normalised fluorescence) in experiment [3] is 0.00991 (active).

The record behind these values is PubChem BioAssay.
